Hep lipid drop: hepatic lipid droplet formation modulation. AML12 mouse hepatocytes, oleate lipid droplets, BODIPY imaging. inhibition, % at 6.5 µM. 0.4% of 240,000 active;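 active = lipid droplet intensity inhibited by at least 50%, with more than 500 cells counted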
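System: AML12 hepatocytes (mouse). Probe or stimulus: oleic acid at 100 µM to induce lipid droplet formation. Times: overnight treatment with compound plus oleate. Detection: Image-based BODIPY and DAPI two-channel analysis. Evaluation: percent inhibition of filter-corrected integrated lipid droplet intensity per well.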
TbHK1 inh: T. brucei hexokinase 1 inhibition | AID 1430 | 0.11% of 220,000 active | inhibition, % at 10 µM | recombinant TbHK1, G6PDH-coupled NADH A340;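 active = inhibition of 50% or more in the single-dose primary screen; inactive = inhibition below 50%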
PfM18AAP inh: blocks P. falciparum M18 aspartyl aminopeptidase | recombinant PfM18AAP, H-Glu-NHMec fluorogenic cleavage | inhibition, % at 7.35 µM | 1.2% of 290,000 active;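 active = inhibition above the campaign mean inhibition over all tested compounds plus 3 SD, cut at about 28% in these data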
TNF death inh: blocks TNF-alpha induced death of Jurkat FADD-/- cells; Jurkat FADD-/- TNF necroptosis rescue, ATP luminescence, 24 h; 0 = TNF only, 100 = no-TNF cells; activation (protection from cell death), % at 10 µM; 0.068% of 220,000 active; AID 463075;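 active = activation, meaning protection from cell death, of at least 50% relative to plate controls; inactive = activation below 50%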;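 note: necroptosis triggered by 40 ng/mL TNF-alpha added together with compound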
L929 necroptosis: L929 zVAD cell death inhibition | 0.38% of 220,000 active | viability rescue, % at 10 µM | L929 zVAD necroptosis rescue, ATP luminescence, 24 h; with zVAD 60 µM;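 active = activation, scaled between plate controls, above about 75%, limit read from the data; inactive = activation under that limit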
RBBP9 inhibitor: inhibitors of human serine hydrolase RBBP9 | AID 1515 | O75884 | inhibition, % at 7.94 µM | recombinant RBBP9, FP-Rh probe fluorescence polarization | 0.2% of 220,000 active;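 active = inhibition above the campaign mean of all tested compounds plus 3 SD, cut at about 14% in these data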
Target sequence (O75884 whole entry, looked up): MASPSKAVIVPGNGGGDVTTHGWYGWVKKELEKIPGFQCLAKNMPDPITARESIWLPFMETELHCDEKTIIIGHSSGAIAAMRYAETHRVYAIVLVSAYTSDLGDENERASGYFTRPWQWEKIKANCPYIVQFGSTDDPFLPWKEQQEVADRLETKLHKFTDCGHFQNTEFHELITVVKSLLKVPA
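Material: RBBP9 protein. Amount: RBBP9 at 2.5 µM in dispensed solution, before mixing. Schedule: 30 min then 45 min, 25 °C. Medium: Tris buffer pH 8.0, NaCl, Pluronic. Measured by: fluorescence polarization. Measure: percent inhibition from mP, scaled between DMSO and no-protein wells. Replication: one well per compound.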
zVAD necrop conf: confirmed blocker of zVAD induced death in L929 cells. L929 zVAD-induced necroptosis rescue, ATP luminescence, 24 h. 16% of 760 active. activation (protection from necroptosis), % at 10 µM. shares compounds with L929 necroptosis;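 active = mean protection from necroptosis of at least 50% over duplicate tests; inactive = mean protection below 50%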
Of the large screens only hits and unclear results are named; the others gave an inactive call (follow-up assays come after a bar, where shown). This is a sample that favours compounds with a hit; in the whole collection about 2% have one here.

COc1cc2[nH]c3c(Cl)ncnc3c2cc1OC	L929 necroptosis 77 | zVAD necrop conf inactive
Cc1cc(NC(=O)Nc2ccc(F)c(Cl)c2)no1	none
COc1cc(NC(=O)CSc2nnc(NC(C)C)s2)cc(OC)c1OC	none
CCOC(CNC(=O)CN1C(=O)COc2ccc(S(=O)(=O)N3CCCC3)cc21)OCC	none (no result: TbHK1 inh, TNF death inh, L929 necroptosis, RBBP9 inhibitor)
COc1ccc(NC(=O)Nc2nc3c(s2)CCCC3)cc1	L929 necroptosis 79 | zVAD necrop conf inactive
O=C(CSc1nnc(-c2ccc(F)cc2)o1)N1CCN(C(=O)c2ccco2)CC1	none (no result: Hep lipid drop)
CC(C)(C)c1ccc(NC(=O)COC(=O)C2(C)CC2(Cl)Cl)cc1 (stereo unspecified)	L929 necroptosis 77 | zVAD necrop conf inactive
CC1CCN(CC(=O)Nc2ccc(S(=O)(=O)N3C(C)CCCC3C)cc2)CC1 (stereo unspecified)	none (no result: TbHK1 inh, TNF death inh, L929 necroptosis, RBBP9 inhibitor)
COc1ccc(/C=C/c2nc(-c3ccccc3O)n[nH]2)cc1OC	L929 necroptosis 81 | zVAD necrop conf inactive
CN1C(=O)c2ccc(C(=O)NC3CCCCC3)cc2C1=O	none
C/C(=N\NC(=O)c1ccccc1)c1ccc(-n2ccnc2)cc1	none
O=c1oc(-c2cccnc2)nc2ccccc12	none (no result: Hep lipid drop)
NC(=O)C(C(=O)/C=C/c1ccc(Cl)cc1)=C1SCCS1	L929 necroptosis 82 | zVAD necrop conf inactive
S=c1[nH]nc(Cc2ccc(Cl)cc2)o1	none
Cc1nc2nc(SCC(=O)c3ccc([N+](=O)[O-])cc3)[nH]c2cc1Br	L929 necroptosis 90 | zVAD necrop conf inactive
CCOC(=O)/C(=C/Nc1ccc(F)c(F)c1)[N+](=O)[O-]	none
CCOC(=O)C(=NC(C)CC)NNc1cccc(C(F)(F)F)c1 (stereo unspecified)	none
O=C(Nc1cccc([N+](=O)[O-])c1)N1CCCCCC1	none (no result: TbHK1 inh, TNF death inh, L929 necroptosis, RBBP9 inhibitor)
COc1cc(/C=N/NC(=O)c2nonc2C)ccc1O	none
O=C(CSc1nnc(-c2ccccc2Br)o1)N1CCN(C(=O)c2ccco2)CC1	L929 necroptosis 86 (no result: Hep lipid drop) | zVAD necrop conf inactive
COc1cc(/C=C/C(=O)c2ccc(NS(=O)(=O)c3ccc(C)cc3)cc2)cc(OC)c1O	L929 necroptosis 103 | zVAD necrop conf inactive
Cc1cc(NC(=O)Nc2ccc(OCc3ccccc3)cc2)n(C)n1	none (no result: Hep lipid drop, TbHK1 inh, TNF death inh, L929 necroptosis, RBBP9 inhibitor)
Cc1ccccc1OCC(=O)Nc1ccc(Cc2ccncc2)cc1	L929 necroptosis 79 | zVAD necrop conf inactive
O=C(Nc1ccc(Cl)cc1)N1CCN(c2ccccc2)CC1	none
Nc1ccc(C(=O)Nc2nc3ccccc3s2)cc1	none
CCn1ncc([N+](=O)[O-])c1C(=O)Nc1c(C)nn(Cc2ccc(F)cc2)c1C	none
Cc1c(Cl)cccc1NC(=O)Nc1cc(C(C)(C)C)nn1C	L929 necroptosis 81 | zVAD necrop conf inactive
CC(C)(CC(=O)O)CC(=O)NNc1ncccc1C#N	none
COCCN(C(C)=O)c1nnc(-c2ccccn2)s1	none
c1ccc(-c2cnc(-c3cccnc3)o2)cc1	L929 necroptosis 79 (no result: Hep lipid drop) | zVAD necrop conf inactive
CCc1cccc(C)c1NC(=S)NCC(c1cccnc1)N1CCOCC1 (stereo unspecified)	none
N#Cc1cccc(NC(=O)COc2ccc(-n3ccnc3)cc2)c1	L929 necroptosis 77 (no result: Hep lipid drop) | zVAD necrop conf 68
CC(C)CNC(=O)NC(=O)COC(=O)Cn1cnc2ccccc2c1=O	none
O=C(Nc1ccc(-c2noc(COc3ccccc3Cl)n2)cc1)c1ccco1	L929 necroptosis 98 | zVAD necrop conf inactive
CCC(=O)Nc1nc(C)c(-c2csc(Nc3cccc(C(=O)O)c3)n2)s1	none
CCn1c2ccccc2c(=O)c2ccccc21	L929 necroptosis 80 | zVAD necrop conf inactive
CCOCCn1c(CN(Cc2ccccc2)Cc2ccccc2)nc2c1c(=O)n(C)c(=O)n2C	none (no result: Hep lipid drop)
O=C(Nc1ccccc1C(=O)N1CCCCC1)c1cc(F)c(F)cc1Cl	none (no result: TbHK1 inh, TNF death inh, L929 necroptosis, RBBP9 inhibitor)
CN1CCN(c2ccc(-c3ccnn3C(=O)Nc3ccccc3)cc2)CC1	L929 necroptosis 84 | zVAD necrop conf inactive
NNc1nc(Nc2ccccc2)nc(Nc2ccccc2)n1	none
COc1ccc(Cc2noc(CN3CCCN(C4Cc5ccccc5C4)CC3)n2)cc1OC	none
CCN(CC)Cc1cc2[nH]c3c4ccc(Cl)cc4ncc3c2cc1OC	L929 necroptosis 81 | zVAD necrop conf 73
CNc1ncc(C(=O)c2ccc(F)cc2)s1	L929 necroptosis 85 | zVAD necrop conf inactive
Cc1ccc(NC(=O)c2cc(S(=O)(=O)N(C)C)ccc2N2CCCC2)cc1F	none (no result: TbHK1 inh, TNF death inh, L929 necroptosis, RBBP9 inhibitor)
COc1ccc(/C=C/C(=O)C(C(N)=O)=C2SCCS2)cc1	none
CCN(CCNC(=O)C1CCN(S(C)(=O)=O)CC1)c1ccccc1	none
CSc1nnc(-c2sccc2OCc2ccc(C)cc2)n1C	none (no result: Hep lipid drop)
NC(=O)c1ccc(-c2ncc(-c3ccccc3)o2)cc1	L929 necroptosis 79 (no result: Hep lipid drop) | zVAD necrop conf 63
N/C(=N\NC(=O)Nc1ccc(Cl)cc1)c1ccccn1	L929 necroptosis 81 | zVAD necrop conf inactive
O=C(Nc1ccc(Cl)c(Cl)c1)c1cccc(S(=O)(=O)NCc2cccnc2)c1	L929 necroptosis 77 | zVAD necrop conf inactive
COC(=O)CCc1c(C)[nH]c(C(=O)OCc2ccccc2)c1C	L929 necroptosis 76 (no result: Hep lipid drop) | zVAD necrop conf inactive
N#Cc1c(N)nc2c(c1-c1ccccc1)CCC2	L929 necroptosis 79 | zVAD necrop conf inactive
O=C(CSc1nc2ncccc2[nH]1)c1cccc([N+](=O)[O-])c1	none
COc1cc2[nH]c3c(N4CCN(c5ccc(Cl)cc5)CC4)ncnc3c2cc1OC	none (no result: Hep lipid drop)
COc1ccccc1NS(=O)(=O)c1cccc(C(=O)N/N=C(\C)c2ccc(-n3ccnc3)cc2)c1	PfM18AAP inh 30, L929 necroptosis 76 | zVAD necrop conf inactive
CC(C)(C)NC(=O)CCN(/N=C/c1ccccc1O)C1=NS(=O)(=O)c2ccccc21	none (no result: TbHK1 inh, TNF death inh, L929 necroptosis, RBBP9 inhibitor)
O=C(N/N=C/c1ccccc1)c1n[nH]c2c1CCCC2	L929 necroptosis 83 | zVAD necrop conf inactive
CCC(=O)Nc1ccc(C(=O)CSc2nc3ccc(C)cc3[nH]2)cc1	L929 necroptosis 76 | zVAD necrop conf inactive
Cc1cccc(-c2n[nH]c(=S)n2/N=C/C=C/c2ccco2)c1	none
c1cncc(-c2nc(NCCCn3ccnc3)c3ccccc3n2)c1	L929 necroptosis 75 | zVAD necrop conf inactive
CCOC(=O)c1sc(NC(=O)C(C)Sc2nnc(N)s2)nc1C (stereo unspecified)	L929 necroptosis 78 | zVAD necrop conf inactive
c1ccc(-c2nnc(-c3ccccn3)c(-c3ccccn3)n2)nc1	none
Nc1ccc(Nc2nc(-c3cc4ccccc4oc3=O)cs2)cc1	L929 necroptosis 80 | zVAD necrop conf inactive

High-throughput results as filed in PubChem.
